In article PMC8184462 (Annals of Translational Medicine, 2021):

Legend:
[1] = Plasma pharmacokinetics of unlabeled almonertinib and metabolite HAS-719; format: in vivo, human
How it was run: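 Four healthy fasted male volunteers received one oral [14C]-labeled suspension of the test compound (110 mg/50 µCi) and ate lunch 4 h after dosing. Blood (7 mL) was drawn predose and at 1–504 h, centrifuged (3,000 rpm, 10 min) and stored at –20 °C. Parent and metabolite were quantified by validated LC-MS/MS. Noncompartmental parameters are reported as mean ± SD.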

[2] = format: in vivo, human
How it was run: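 Urine and feces were collected until cumulative recovery exceeded 80% of dose and fell below 1% of dose per day on 2 consecutive days. Radioactivity was counted by liquid scintillation: urine directly, feces after homogenization with solvent and combustion with CO2 trapping. Each interval's excretion was expressed relative to the actual administered radioactivity (vial content minus residue), then summed cumulatively.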

[3] = system: T790M-mutant NSCLC cell line H1975; details: ref [14],[15]; cited from earlier work
[4] = system: T790M-mutant NSCLC cell line LU1868; details: ref [14],[15]; cited from earlier work
[5] = system: NSCLC HCC827 cell line harboring EGFR-sensitive mutants; details: ref [14],[15]; cited from earlier work
NSCLC = details: ref [15], cited from earlier work

Q: What does the source list for `C=CC(=O)Nc1cc(Nc2nccc(-c3cn(C4CC4)c4ccccc34)n2)c(OC)cc1N(C)CCN(C)C` [HS-10296, almonertinib]?
A: CL/F ([1]; LC-MS/MS, single oral 110 mg/50 µCi, mean±SD): 36.8 ± 10.8 L/h; AUC(0-inf) ([1]; male, human, po, 110 mg): 3160 ng·h/mL; AUC(0-t) ([1]; male, human, po, 110 mg): 2900 ng·h/mL; Cmax ([1]; male, human, po, 110 mg): 119 ± 27.7 ng/mL; Tmax ([1]; male, human, po, 110 mg): 5.25 ± 3.2 h; Vd/F ([1]; male, human, po, 110 mg): 1270 L; half-life ([1]; male, human, po, 110 mg): 25 ± 6.41 h; Main excretion route ([2]; 0–504 hours): mainly excreted via feces; Cumulative excretion rate of drug TRA (urine + feces) ([2]; 0–504 hours after administration, % of dose): 90.19%±4.18%; Cumulative excretion rate in feces ([2]; 0–504 hours, % of dose): 84.75%±3.35%; Cumulative excretion rate in urine ([2]; 0–504 hours, % of dose): 5.44%±0.83%; Growth inhibition [3]: potently inhibited the growth; Growth inhibition [4]: potently inhibited the growth; Growth inhibition [5]: potently inhibited the growth; Tolerability (NSCLC; 26 patients, 55, 110, 220, 260 mg, single or multiple dose): well tolerated; Dose linearity of metabolism (NSCLC; 55–260 mg): linear trend; Antitumor activity (NSCLC; NSCLC patients, dose-escalation cohort): preliminary antitumor activity
